We go through nine compounds from ChEMBL document CHEMBL1138107, “Novel non-nucleobase inhibitors of Staphylococcus aureus DNA polymerase IIIC” (Bioorg Med Chem Lett, 2006).

Assay [1] has as its system HeLa. Kind of assay: Cytotoxicity against HeLa cell line by MTS assay. The assay is classed as functional, cell-based. To be noted: Homo sapiens. An outline of the steps:
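HeLa cells (2 × 10⁴/well) in DMEM with 1% bovine growth serum were exposed to compound at 100, 50, 25 and 12.5 for 18 h at 37 °C under 5% CO₂. Viability was read as MTS reduction to formazan, by absorbance at 490 nm.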
On the technique in general: Tetrazolium dyes change colour on reduction, which living cells bring about.

The subject of assay [2] is Hepatocyte. Briefly: Cytotoxicity against human hepatocytes by measure of ATP production at 100 uM. The assay is classed as functional, cell-based. An outline of the steps:
(§1)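 Cryopreserved primary human hepatocytes (1 × 10⁴/well) in Krebs–Henseleit buffer were incubated with compound at 100, 50, 25 and 12.5 for 2 h at 37 °C under 5% CO₂. ATP content was then measured by luminescence after adding luciferin and luciferase.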

Assay [3] relates to Staphylococcus aureus. Briefly: Antimicrobial activity against Staphylococcus aureus (RN4220) in presence of 50% of human serum. The class given is functional.
For assay [4], the target named is T1, DNA polymerase III PolC-type (Staphylococcus aureus) (UniProt P0C1P9).
T1 sequence (whole entry): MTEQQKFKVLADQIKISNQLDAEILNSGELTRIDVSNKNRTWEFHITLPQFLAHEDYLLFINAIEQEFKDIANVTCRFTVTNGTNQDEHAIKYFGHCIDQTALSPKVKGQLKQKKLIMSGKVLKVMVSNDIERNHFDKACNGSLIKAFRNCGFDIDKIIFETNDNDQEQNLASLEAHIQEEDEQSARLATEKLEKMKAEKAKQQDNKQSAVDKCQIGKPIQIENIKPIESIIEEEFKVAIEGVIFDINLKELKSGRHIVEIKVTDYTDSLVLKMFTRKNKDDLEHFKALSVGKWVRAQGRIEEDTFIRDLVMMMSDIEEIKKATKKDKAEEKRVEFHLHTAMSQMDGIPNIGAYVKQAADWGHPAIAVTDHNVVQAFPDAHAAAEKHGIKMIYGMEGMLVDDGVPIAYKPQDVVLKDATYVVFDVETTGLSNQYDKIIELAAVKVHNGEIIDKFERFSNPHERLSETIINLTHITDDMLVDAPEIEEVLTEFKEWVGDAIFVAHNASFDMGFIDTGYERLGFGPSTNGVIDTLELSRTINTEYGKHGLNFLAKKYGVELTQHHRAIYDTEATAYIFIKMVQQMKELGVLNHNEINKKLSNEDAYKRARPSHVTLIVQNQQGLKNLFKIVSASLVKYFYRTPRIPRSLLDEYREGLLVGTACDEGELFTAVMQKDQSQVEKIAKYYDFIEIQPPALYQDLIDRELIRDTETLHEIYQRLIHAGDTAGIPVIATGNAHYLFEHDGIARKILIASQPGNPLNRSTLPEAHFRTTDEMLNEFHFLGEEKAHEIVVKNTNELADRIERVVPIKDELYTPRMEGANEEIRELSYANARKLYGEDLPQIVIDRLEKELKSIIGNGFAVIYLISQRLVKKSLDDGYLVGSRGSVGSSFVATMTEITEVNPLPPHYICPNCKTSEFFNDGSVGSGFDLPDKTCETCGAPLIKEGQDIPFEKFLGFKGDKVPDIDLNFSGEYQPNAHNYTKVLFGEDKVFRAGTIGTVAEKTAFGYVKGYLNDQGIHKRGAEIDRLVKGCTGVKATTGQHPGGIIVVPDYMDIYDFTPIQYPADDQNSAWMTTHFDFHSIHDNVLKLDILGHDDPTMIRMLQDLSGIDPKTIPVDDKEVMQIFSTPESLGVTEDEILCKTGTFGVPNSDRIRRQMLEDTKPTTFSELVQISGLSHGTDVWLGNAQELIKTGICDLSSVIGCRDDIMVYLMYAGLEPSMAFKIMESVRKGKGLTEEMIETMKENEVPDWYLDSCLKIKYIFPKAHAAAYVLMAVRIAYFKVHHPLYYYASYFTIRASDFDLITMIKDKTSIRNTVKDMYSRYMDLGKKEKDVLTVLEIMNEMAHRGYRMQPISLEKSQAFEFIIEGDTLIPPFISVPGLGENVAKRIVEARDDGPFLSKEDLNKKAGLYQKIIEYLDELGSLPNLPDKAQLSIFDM
Kind of assay: Inhibition of DNA polymerase3C from Staphylococcus aureus at 100 uM. Summed up: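 PolC oligonucleotide-primed incorporation of [³H]dTTP was run with 125 ng purified enzyme for 30 min at 37 °C. It was quenched with EDTA, filter-bound on DE81 and counted by liquid scintillation. Compounds were screened in triplicate at 10, 50 and 100.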

The test system of assay [5] is Staphylococcus aureus. Briefly: Antimicrobial activity against Staphylococcus aureus (RN4220). The class given is functional.
In assay [6] the test system is Hepatocyte. Kind of assay: Decrease in ATP productions in human hepatocytes at 100 uM. The class given is functional, cell-based. Summed up:
as §1

Assay [7] has as its target T2, DNA polymerase III PolC-type (Staphylococcus aureus, UniProt P0C1P9).
T2 sequence (P0C1P9 whole entry): T1 sequence (whole entry)
Briefly: Inhibition of DNA polymerase3C from Staphylococcus aureus. An outline of the steps:
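Purified PolC (125 ng) started the reaction with a double-stranded oligonucleotide substrate, dATP, dCTP, low dGTP and [³H]dTTP (1 Ci/mmol) in Tris-HCl pH 7.5 buffer with glycerol, EDTA, DTT, IgG and 8 mM MgCl₂. Incubation was 30 min at 37 °C, stopped with 20 mM EDTA, then spotted on DE81 filters, washed and counted by scintillation. IC50 came from a 12-point, roughly 2-fold serial dilution, run in triplicate.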

The test system of assay [8] is Hepatocyte. Briefly: Cytotoxicity against human hepatocytes by measure of ATP production at 50 uM. The assay is classed as functional, cell-based. An outline of the steps: as §1
Assay [9] has as its system Staphylococcus aureus. Briefly: Inhibition of DNA replication utilizing Staphylococcus aureus replication proteins in presence of reduced dATP concentrations. The class given is functional, organism-based. Summed up: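 The replication assay used a singly primed circular ssM13 template copied by S. aureus PolC, with β clamp, δδ′/τ clamp loader and SSB. [³H]dTTP incorporation was measured in streptavidin-coated scintillation plates, with the dATP concentration reduced to sensitize the assay to dATP analogs.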

Values after ≈ are worked out from the molar mass of the structure shown. Active and inactive are the calls of the source. No cut-off for these calls is given here.

Turning to `C=CCc1c(O)nc(Nc2ccc3c(c2)CCC3)nc1O`, in assay [1], the Activity entry was “Not toxic”. Also, the result in assay [2] was inactive. Also, the minimum inhibitory concentration (MIC) – broadly, the least concentration at which growth counts as inhibited – in assay [3] is more than 128 µg/mL; in assay [5] (read-out: MIC), 16 µg/mL (≈ 56.5 µM). The inhibition (in general, the drop in the measured response relative to a control, in per cent) in assay [4] was found to be 65%.
As to `Oc1nc(Nc2ccc3c(c2)CCC3)nc(O)c1CCCc1ccccc1`, the Activity entry in assay [1] is “Not toxic”. Further, the result in assay [6] was Active. In assay [4], the inhibition worked out at 75%. Also, the minimum inhibitory concentration (MIC) in assay [5] (read-out: MIC) was found to be 8 µg/mL (≈ 22.1 µM).
Turning to `COc1cc(C#N)ccc1OCCCc1c(O)nc(Nc2ccc3c(c2)CCC3)nc1O`, the Activity result in assay [1] was “Not toxic”. Further, the outcome in assay [2] was inactive. The IC50 (usually the concentration at which inhibition is half-maximal) in assay [7] came to 3 µM. The compound also returned an inhibition in assay [4] of 95%. Besides, the MIC in assay [5] (read-out: MIC) worked out at 16 µg/mL (≈ 37 µM).
For `CCc1cc(Nc2nc(O)c(Cc3ccccc3)c(O)n2)ccc1C`, in that order: “Not toxic”, “inactive”, 4 µM, 94% and 8 µg/mL (≈ 23.9 µM).
`C=CCc1c(O)nc(Nc2ccc(C)c(CC)c2)nc1O`: in assay [1], the Activity entry was “Not toxic”. For the same compound, the result in [6] was Active. Further, in [4], the inhibition turned out to be 90%. Moreover, in assay [5] (read-out: MIC), the MIC worked out at 8 µg/mL (≈ 28 µM).
Regarding `Oc1nc(Nc2ccc3c(c2)CCC3)nc(O)c1CCCOc1ccccc1`, the Activity entry in assay [1] is “Not toxic”; in [8] it was “Toxic”. The IC50 in assay [7] is 4 µM. The compound further returned an inhibition in assay [4] of 74%. Also, in assay [5] (read-out: MIC), the minimum inhibitory concentration (MIC) was 8 µg/mL (≈ 21.2 µM).
Take `CCc1cc(Nc2nc(N)cc(O)n2)ccc1C`: the Activity entry in [1] is “Not toxic”. Also, the MIC in assay [3] amounted to 32 µg/mL; in assay [5], 16 µg/mL (≈ 65.5 µM). In addition, the values for the IC50 in assay [9] and in assay [7] were 28 µM and 104 µM, respectively. In [4], this compound yielded an inhibition of 36%.
In the case of `Nc1nc(Nc2ccc3c(c2)CCC3)nc(O)c1CCCc1ccccc1`, in assay [1], the Activity result was “Not toxic”. Also, the minimal inhibitory concentration (MIC) in assay [3] and in [5] (read-out: MIC) was more than 128 µg/mL throughout. The 50% inhibitory concentration (IC50) in assay [9] is more than 100 µM. This compound also came in with an inhibition in assay [4] of -0%.
For the compound `CCc1cc(Nc2nc(N)c(Cc3ccccc3)c(O)n2)ccc1C`, the Activity entry in assay [1] is “Not toxic”. The MIC in assay [3] and in assay [5] (read-out: MIC) was more than 128 µg/mL throughout. The IC50 in assay [9] was determined as 9.7 µM. This compound came in with an inhibition in assay [4] of 3%.
